Screens (PubChem)
Sampled rows, rich in hits. Any-hit rate of the full collection: about 1.9%.
N-glyco inh: blocks N-linked glycosylation in D54 reporter cells. reporter increase, % at 12.5 µM. AID 588692. 0.23% of 360,000 active. D54 ERlucT glycosylation luciferase reporter, 24 h; percent of 100 nM tunicamycin response;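 active means mean luciferase reporter signal, scaled so untreated is 0 and the glycosylation-blocking control 100, at or above a set limit in every replicate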;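 further: luciferase carries N-glycosylation sites so blocking glycosylation raises the light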
Env fusion inh: inhibitors of HIV Env-mediated cell fusion; HeLa-JRFL Env/CEM21 cell fusion, luciferase; inhibition, % at 12.3 µM; 1.1% of 360,000 active;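 active means mean replicate inhibition score of at least 50 and every replicate individually at or above 50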
SR-BI uptake up: activators of SR-BI mediated HDL lipid uptake; CHO ldlA[mSR-BI] cells, DiI-HDL uptake fluorescence, 3 h; 100 = double the neutral-control signal; activation, % at 12.5 µM; 0.096% of 320,000 active; AID 504775;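 active means mean replicate activation of at least 60% and every replicate at or above 60%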
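Material: SR-BI-overexpressing, LDLR-lacking CHO cells | Dosing: Single compound concentration, delivered by pin transfer | Probe or stimulus: Labelled HDL, 10 µg/mL | Signal: Bottom-read cell fluorescence after medium removal, ex 550/em 595 nm | Schedule: 3 h, 37 °C | Evaluation: HDL uptake via cellular fluorescence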
SR-BI HDL uptake: inhibitors of mouse SR-BI mediated HDL lipid uptake; 0.96% of 320,000 active; Q61009; ldlA[mSR-BI] CHO cells, DiI-HDL uptake fluorescence, 3 h; inhibition, % at 12.5 µM;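 active means mean replicate inhibition of at least 70% and a set share of replicates each scoring 70 or more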
Target sequence (Q61009 whole entry, looked up): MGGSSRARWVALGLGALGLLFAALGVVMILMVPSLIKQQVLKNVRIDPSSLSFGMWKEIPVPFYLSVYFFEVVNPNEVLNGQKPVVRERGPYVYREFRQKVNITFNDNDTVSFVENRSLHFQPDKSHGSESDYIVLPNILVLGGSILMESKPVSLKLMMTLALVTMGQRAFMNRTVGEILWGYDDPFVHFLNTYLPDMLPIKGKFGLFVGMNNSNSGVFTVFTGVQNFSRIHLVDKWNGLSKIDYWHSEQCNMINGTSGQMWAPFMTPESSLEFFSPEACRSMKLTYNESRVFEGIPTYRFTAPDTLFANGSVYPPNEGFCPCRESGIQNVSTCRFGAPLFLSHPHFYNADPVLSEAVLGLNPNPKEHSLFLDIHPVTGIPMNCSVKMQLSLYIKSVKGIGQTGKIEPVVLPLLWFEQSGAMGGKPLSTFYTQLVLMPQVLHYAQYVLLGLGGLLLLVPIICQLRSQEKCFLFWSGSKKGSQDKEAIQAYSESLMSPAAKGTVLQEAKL
PglD inh: PglD (C. jejuni) enzyme inhibition | purified PglD enzyme, DTNB colorimetric CoA detection | inhibition, % at 12.5 µM | 0.098% of 360,000 active; in the data active means inhibition above about 16%, passing the limit was not always enough
Rtt109 Vps75: C. albicans Rtt109 histone acetyltransferase inhibition; purified Rtt109/Vps75, ThioGlo CoA-SH fluorescence, 4 h; AID 540336; 0.16% of 330,000 active; inhibition, % at 34.9 µM;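 active means inhibition of at least 50% in every replicate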
Numbers stand for hits; n = inactive; x = no result given; [ ] = remark or other dose.

SMILES | N-glyco inh | Env fusion inh | SR-BI uptake up | SR-BI HDL uptake | PglD inh | Rtt109 Vps75
CS(=O)(=O)N1CCCCN2[C@@H](CO)[C@H](c3ccc(Br)cc3)[C@@H]2C1 | x | x | x | x | n | x
O=C(NCC1CC1)[C@@H]1[C@@H](CO)[C@@H]2Cn3c(cccc3=O)[C@H]1N2CCc1ccccc1 | x | x | x | x | n | x
COc1cc2c3c(c1)C(C)=CC(C)(C)N3C(=O)C2=O | n | n | n | n | x | n
COc1cc(NC(=O)c2ccccc2)c(OC)cc1NC(=O)CN1C(=O)NC2(CCCCC2C)C1=O (centres undefined) | n | x | n | n | n | n
C[C@@H]1CN([C@H](C)CO)S(=O)(=O)c2ccc(-c3cccc(C(=O)N(C)C)c3)cc2O[C@H]1CN(C)C(=O)Nc1ccccc1 | x | n | x | x | n | x
Cc1ccccc1NC(=O)CSc1nc(N)c(C#N)c(-c2cccs2)c1C#N | n | x | n | n | n | n
CC(=O)C1(C)N(O)C(C)(C)C(c2ccco2)=[N+]1[O-] (centres undefined) | n | 58 | n | n | n | n
COCCNC(=O)C1(C)CCCN(C(=O)c2ccc3c(c2)CCO3)C1 (centres undefined) | n | 59 | x | x | n | x
Cc1ccc(-c2ccc3c(c2)O[C@H](CN(C)C(=O)CN(C)C)[C@@H](C)CN([C@H](C)CO)S3(=O)=O)cc1 | x | n | x | x | n | x
CC(C)NC(=O)Nc1ccc2c(c1)C(=O)N(C)[C@H]1CC[C@H](CC(=O)Nc3ccccc3)O[C@H]1CO2 | x | n | x | x | n | x
Oc1ccc(C[C@H]2CNC(=S)N2CC2CCCN2C[C@H](Cc2ccc(O)cc2)N2C[C@H](Cc3ccccc3)N(CC3CCCCCC3)C2=S)cc1 (some centres undefined) | n | 61 | 68 | n | n | n
COC(=O)C[C@H]1CC[C@H]2[C@H](COc3ccc(NS(C)(=O)=O)cc3C(=O)N2C)O1 | x | n | x | x | n | x
CN(CC(=O)Nc1ccc(OC(F)(F)F)cc1)C(=O)Cc1cccs1 | n | 62 | n | n | n | n
C=CCn1c(SCC(=O)NCCC2=CCCCC2)nc2ccc(Cl)cc2c1=O | n | 63 | n | n | n | n
CCCNC(=O)N[C@H]1C=C[C@@H](CC(=O)NC2CCCCC2)O[C@@H]1CO | x | n | x | x | n | x
C[C@@]12C(=O)N(c3cccc(F)c3)C(=O)N1[C@H](c1ccc(F)cc1)[C@@H]1C(=O)N(C3CCCCC3)C(=O)[C@@H]12 | n | x | n | n | n | n
Cc1ccc2c(c1)NC(=O)[C@@]1(C)[C@@H](c3ccccc3)[C@H]3COc4ccccc4[C@@H]3N1C2=O | 36 | n | n | n | n | n
COc1cc(C(=O)N/N=C/c2ccc3c(c2)c2ccccc2n3C)ccc1O | 34.0 | n | n | n | n | n
CCCCC[n+]1cccc2c3ccccc3ccc21 | n | 97 | n | n | x | n
CC(C)c1ccc(NC(=O)NC(C)c2ccc3c(c2)OCO3)cc1 (centres undefined) | n | n | n | n | n | 57.9
COc1cc2c(cc1NC(=O)c1cccc(F)c1)CCCC2 | n | n | n | 76 | n | n
COc1cccc(/C=N/NC(=O)c2cc3c(OC)cccc3[nH]2)c1O | n | n | n | 103.2 | n | n
COC(=O)[C@]1(C)N[C@H](CN(C)S(=O)(=O)c2ccc(-c3ccccc3)cc2)[C@@H]2C(=O)N(Cc3ccccc3)C(=O)[C@@H]21 | n | 80.6 | n | n | n | n
CCOc1ccc(NC(=O)CN(C)C(=O)c2ccccc2CCc2ccccc2)cc1OCC | n | x | n | 94.1 | n | n
COc1ccccc1/C=N/NC(=O)c1cc2c(OC)c(OC)ccc2[nH]1 | 33.8 | n | x | x | n | n
SMILES | N-glyco inh | Env fusion inh | SR-BI uptake up | SR-BI HDL uptake | PglD inh | Rtt109 Vps75
C[C@@H]1CN([C@@H](C)CO)S(=O)(=O)c2ccc(-c3ccc(F)cc3)cc2O[C@H]1CN(C)C(=O)C1CCCCC1 | x | 67[16.7 µM] | x | x | n | x
CCOc1ccc(NC(=O)CN(C)C(=O)c2cc([N+](=O)[O-])ccc2N2CCCCC2)cc1OCC | n | n | n | n | n | n
CC(C)NC(=O)Nc1ccc2c(c1)CC(=O)N([C@@H](C)CO)C[C@@H](C)[C@H](CN(C)C(=O)Nc1ccc3c(c1)OCO3)O2 | x | n | x | x | n | x
FC(F)(F)c1nc(N2CCCC2)ncc1-c1nnnn1-c1ccc(Cl)cc1 | n | 58.0 | n | n | x | n
COc1cc2c(cc1OC)C(=Cc1ccc(N(C)C)cc1)C=C2 | n | n | n | 76 | n | n
CCN(CC)S(=O)(=O)c1cc(C(=O)NC2=NCCS2)ccc1Cl | n | n | n | 74 | n | n
COc1ccc(S(=O)(=O)N2CCOC2CNC(=O)C(=O)NCCCn2ccnc2)cc1OC (centres undefined) | n | n | n | n | n | n
CO[C@@H]1CN(C)C(=O)c2cc(NC(=O)C3CCOCC3)ccc2OC[C@@H](C)N(Cc2cccnc2)C[C@H]1C | x | n | x | x | n | x
C[n+]1c2n(c3ccccc31)N=C(c1ccc(-c3ccccc3)cc1)CS2 | n | 66 | n | n | x | n
C[C@@H]1CN([C@@H](C)CO)C(=O)c2cccc(NS(=O)(=O)c3ccc(F)cc3)c2O[C@@H]1CN(C)S(=O)(=O)c1ccccc1 | x | n | x | x | n | x
c1coc(CNc2nc3ccccc3s2)c1 | n | n | x | x | n | n
CCOc1ccccc1C(=O)Nc1cccc(-c2ccc(N3CCOCC3)nn2)c1 | n | n | n | n | n | n
S=C1Cc2ccccc2N1 | n | 73 | n | 97 | n | n
COc1cccc(/C=N/Nc2nccnc2Cl)c1O | n | n | n | n | x | n
COc1cc(C(=O)NCCOc2ccc(Cl)cc2)ccc1OCc1c(C)noc1C | n | x | n | 84.5 | n | n
COc1ccc(NC(=O)c2ccccc2NS(C)(=O)=O)cc1OC | n | x | n | n | n | n
CC(C)CC(=O)N1CC=CC[C@@H](c2ccc(Cl)cc2)N(Cc2ccc(Cl)cc2)C(=O)[C@@H]1Cc1ccccc1 | n | 76 | n | n | n | n
C[C@]12C(=O)N(c3ccccc3)C(=O)N1[C@@H]1c3ccccc3OC[C@@H]1[C@H]2c1ccccc1 | n | n | n | n | n | n
COc1ccc(C2=Nc3ccc(C)cc3C(c3ccccc3)N2CC(=O)NN)cc1 (centres undefined) | n | n | n | n | x | x
